The term clearance denotes a measure of how efficiently the substance is removed, as volume per time. Low values mean a low capacity for elimination, high ones a high capacity for elimination. As usually defined, the half-life is the time in which the quantity being followed falls by half. Lower therefore signals fast loss. For orientation: Ki means the dissociation constant of the complex between target and ligand, obtained from inhibition or displacement.

Series [1] is described as follows: Pharmacokinetic Parameter clearance was reported for Protein Tyrosine Phosphatase 1B. The series is classed as ADME, organism-based. Conditions: in vivo.
Series [2] is described as follows: Pharmacokinetic Parameter half life was reported for Protein Tyrosine Phosphatase 1B. It is filed as ADME, organism-based. Conditions: in vivo.
In series [3] the target is T1, Tyrosine-protein phosphatase non-receptor type 2 (Homo sapiens, UniProt P17706).
T1 sequence (P17706 whole entry): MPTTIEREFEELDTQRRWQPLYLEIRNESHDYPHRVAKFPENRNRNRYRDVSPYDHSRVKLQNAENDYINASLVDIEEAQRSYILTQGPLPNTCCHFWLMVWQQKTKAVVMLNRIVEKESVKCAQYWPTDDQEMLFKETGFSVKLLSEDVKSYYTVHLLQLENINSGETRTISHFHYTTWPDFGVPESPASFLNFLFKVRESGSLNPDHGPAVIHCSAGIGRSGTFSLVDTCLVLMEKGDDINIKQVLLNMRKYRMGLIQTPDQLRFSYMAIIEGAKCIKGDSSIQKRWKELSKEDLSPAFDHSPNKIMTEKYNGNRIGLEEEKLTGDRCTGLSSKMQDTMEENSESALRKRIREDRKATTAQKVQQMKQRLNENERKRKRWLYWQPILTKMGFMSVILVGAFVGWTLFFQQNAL
The series is described as follows: Inhibition of T cell protein tyrosine phosphatase (TC-PTP) at pH 7.0. The series is classed as single protein. The method, boiled down:
(§1)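 Ki from a pNPP hydrolysis assay with recombinant TC-PTP, run at pH 7.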

The nature of series [4]: Oral bioavailability. The series is classed as ADME, organism-based. As to conditions: eutheria, in vivo, read-out: f (po).
Series [5] has as its target T2, Tyrosine-protein phosphatase non-receptor type 1 (Homo sapiens, UniProt P18031).
T2 sequence (P18031 whole entry): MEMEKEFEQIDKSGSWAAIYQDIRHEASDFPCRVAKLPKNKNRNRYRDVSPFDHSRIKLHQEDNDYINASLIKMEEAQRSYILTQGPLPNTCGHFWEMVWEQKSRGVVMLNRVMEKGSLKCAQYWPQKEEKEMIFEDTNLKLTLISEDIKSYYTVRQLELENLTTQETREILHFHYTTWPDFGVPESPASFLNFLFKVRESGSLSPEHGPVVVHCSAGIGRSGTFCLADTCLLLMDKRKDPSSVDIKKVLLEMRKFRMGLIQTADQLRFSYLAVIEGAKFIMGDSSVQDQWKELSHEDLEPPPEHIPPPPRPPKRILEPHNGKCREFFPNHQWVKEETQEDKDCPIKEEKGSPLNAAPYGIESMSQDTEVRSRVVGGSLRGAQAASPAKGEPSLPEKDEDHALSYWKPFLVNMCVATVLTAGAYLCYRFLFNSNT
Put plainly: Inhibitory effect against recombinant human protein-tyrosine phosphatase 1B (PTP1B), using p-nitrophenyl phosphate substrate at pH 5.5.

A short description of series [6]: Pharmacokinetic Parameter Vss was reported for Protein Tyrosine Phosphatase 1B. It is filed as ADME, organism-based. As to conditions: in vivo; read-out: Vss.
Series [7] addresses T2, Tyrosine-protein phosphatase non-receptor type 1. Put plainly: Inhibition of human recombinant Protein-tyrosine phosphatase 1B. In short, it runs like this: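 Enzyme is a soluble recombinant human PTP1B (residues 1–321). Ki is measured at pH 5.5 with p-nitrophenyl phosphate (pNPP) as substrate.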
Series [8] addresses T1, Tyrosine-protein phosphatase non-receptor type 2. Put plainly: Inhibitory effect against inhibitory effect against T cell protein tyrosine phosphatase (TC-PTP) using p-nitrophenyl phosphate as substrate at pH 7.0. In short, it runs like this:
as §1

The target of series [9] is Receptor-type tyrosine-protein phosphatase alpha (Homo sapiens, UniProt P18433). Put plainly: Inhibitory effect against human Protein-tyrosine phosphatase alpha (PTPalpha) using p-nitrophenyl phosphate substrate at a pH 7.0. In short, it runs like this: (§2)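 Ki from pNPP hydrolysis assays at pH 7 with recombinant PTPs (CD45, LAR, PTPα).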
Receptor-type tyrosine-protein phosphatase alpha, sequence (P18433 whole entry): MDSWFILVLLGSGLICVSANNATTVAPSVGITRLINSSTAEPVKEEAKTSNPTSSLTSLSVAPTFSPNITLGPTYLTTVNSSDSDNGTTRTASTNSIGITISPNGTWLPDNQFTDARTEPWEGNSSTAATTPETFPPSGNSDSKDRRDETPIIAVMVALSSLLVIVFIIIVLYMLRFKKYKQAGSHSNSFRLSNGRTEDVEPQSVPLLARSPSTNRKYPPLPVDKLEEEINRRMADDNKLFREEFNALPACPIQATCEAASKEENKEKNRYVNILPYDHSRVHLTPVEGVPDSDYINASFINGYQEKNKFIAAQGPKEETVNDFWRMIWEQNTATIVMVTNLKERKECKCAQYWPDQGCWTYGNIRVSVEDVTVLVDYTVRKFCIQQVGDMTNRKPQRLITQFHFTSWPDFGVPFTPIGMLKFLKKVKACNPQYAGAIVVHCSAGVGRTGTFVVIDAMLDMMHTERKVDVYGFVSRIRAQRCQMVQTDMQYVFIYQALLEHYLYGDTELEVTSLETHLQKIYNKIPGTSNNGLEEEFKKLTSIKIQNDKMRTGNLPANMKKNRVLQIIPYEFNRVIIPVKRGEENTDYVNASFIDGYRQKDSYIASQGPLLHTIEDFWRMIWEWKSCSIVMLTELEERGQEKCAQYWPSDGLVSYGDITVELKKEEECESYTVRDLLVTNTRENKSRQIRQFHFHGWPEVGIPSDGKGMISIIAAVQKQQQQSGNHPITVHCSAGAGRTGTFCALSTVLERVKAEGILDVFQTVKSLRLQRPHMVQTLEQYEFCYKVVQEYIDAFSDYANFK
Series [10] addresses T3, Receptor-type tyrosine-protein phosphatase C (Homo sapiens, UniProt P08575).
T3 sequence (P08575 whole entry): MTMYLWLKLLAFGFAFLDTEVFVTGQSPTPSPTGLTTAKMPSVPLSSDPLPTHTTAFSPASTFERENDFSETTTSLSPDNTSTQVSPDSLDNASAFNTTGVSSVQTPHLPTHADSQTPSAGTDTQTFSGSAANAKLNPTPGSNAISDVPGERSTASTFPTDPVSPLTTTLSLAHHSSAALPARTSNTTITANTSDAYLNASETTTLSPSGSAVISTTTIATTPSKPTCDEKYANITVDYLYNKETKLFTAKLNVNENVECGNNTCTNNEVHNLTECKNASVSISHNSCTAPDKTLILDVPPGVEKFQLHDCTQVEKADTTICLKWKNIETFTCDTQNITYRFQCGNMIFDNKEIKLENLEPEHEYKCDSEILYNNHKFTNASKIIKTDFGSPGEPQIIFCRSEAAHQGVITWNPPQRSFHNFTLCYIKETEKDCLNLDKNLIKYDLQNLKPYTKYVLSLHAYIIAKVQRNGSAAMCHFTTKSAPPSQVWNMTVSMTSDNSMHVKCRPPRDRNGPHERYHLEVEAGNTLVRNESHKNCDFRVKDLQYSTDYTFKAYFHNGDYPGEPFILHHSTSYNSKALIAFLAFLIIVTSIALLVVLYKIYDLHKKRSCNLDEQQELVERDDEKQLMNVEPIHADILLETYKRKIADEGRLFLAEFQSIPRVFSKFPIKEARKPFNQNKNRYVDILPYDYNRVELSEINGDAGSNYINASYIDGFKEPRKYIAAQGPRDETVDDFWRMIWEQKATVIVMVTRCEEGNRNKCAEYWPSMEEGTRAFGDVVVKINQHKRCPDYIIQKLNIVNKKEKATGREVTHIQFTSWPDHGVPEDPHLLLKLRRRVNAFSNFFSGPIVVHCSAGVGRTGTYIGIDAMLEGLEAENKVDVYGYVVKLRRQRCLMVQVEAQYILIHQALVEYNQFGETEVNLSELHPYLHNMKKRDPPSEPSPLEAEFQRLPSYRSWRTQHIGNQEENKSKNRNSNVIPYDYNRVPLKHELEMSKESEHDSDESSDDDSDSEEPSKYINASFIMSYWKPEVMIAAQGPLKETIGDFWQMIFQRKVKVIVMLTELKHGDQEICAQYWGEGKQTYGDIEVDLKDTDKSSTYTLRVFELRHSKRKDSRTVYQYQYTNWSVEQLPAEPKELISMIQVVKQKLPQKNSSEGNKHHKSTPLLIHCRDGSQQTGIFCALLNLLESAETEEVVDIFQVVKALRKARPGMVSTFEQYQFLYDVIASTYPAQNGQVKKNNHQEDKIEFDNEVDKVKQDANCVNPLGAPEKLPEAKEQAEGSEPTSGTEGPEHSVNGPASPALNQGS
Put plainly: Inhibitory effect against human CD45 tyrosine phosphatase using p-nitrophenyl phosphate substrate at a pH 7.0. The method, boiled down: as §2

Series [11] is described as follows: Pharmacokinetic Parameter t1/2 was reported for Protein Tyrosine Phosphatase 1B. It is filed as ADME, organism-based. As to conditions: in vivo.
Series [12] concerns the target Receptor-type tyrosine-protein phosphatase F (Homo sapiens, UniProt P10586). The series is described as follows: Inhibitory effect against human Protein-tyrosine phosphatase Lar using p-nitrophenyl phosphate substrate at a pH 7.0. In short, it runs like this:
as §2

“And” between values parts separate entries of the source, which are not always exact repeats. Identical values can stand only once.

Receptor-type tyrosine-protein phosphatase F, sequence (P10586 whole entry): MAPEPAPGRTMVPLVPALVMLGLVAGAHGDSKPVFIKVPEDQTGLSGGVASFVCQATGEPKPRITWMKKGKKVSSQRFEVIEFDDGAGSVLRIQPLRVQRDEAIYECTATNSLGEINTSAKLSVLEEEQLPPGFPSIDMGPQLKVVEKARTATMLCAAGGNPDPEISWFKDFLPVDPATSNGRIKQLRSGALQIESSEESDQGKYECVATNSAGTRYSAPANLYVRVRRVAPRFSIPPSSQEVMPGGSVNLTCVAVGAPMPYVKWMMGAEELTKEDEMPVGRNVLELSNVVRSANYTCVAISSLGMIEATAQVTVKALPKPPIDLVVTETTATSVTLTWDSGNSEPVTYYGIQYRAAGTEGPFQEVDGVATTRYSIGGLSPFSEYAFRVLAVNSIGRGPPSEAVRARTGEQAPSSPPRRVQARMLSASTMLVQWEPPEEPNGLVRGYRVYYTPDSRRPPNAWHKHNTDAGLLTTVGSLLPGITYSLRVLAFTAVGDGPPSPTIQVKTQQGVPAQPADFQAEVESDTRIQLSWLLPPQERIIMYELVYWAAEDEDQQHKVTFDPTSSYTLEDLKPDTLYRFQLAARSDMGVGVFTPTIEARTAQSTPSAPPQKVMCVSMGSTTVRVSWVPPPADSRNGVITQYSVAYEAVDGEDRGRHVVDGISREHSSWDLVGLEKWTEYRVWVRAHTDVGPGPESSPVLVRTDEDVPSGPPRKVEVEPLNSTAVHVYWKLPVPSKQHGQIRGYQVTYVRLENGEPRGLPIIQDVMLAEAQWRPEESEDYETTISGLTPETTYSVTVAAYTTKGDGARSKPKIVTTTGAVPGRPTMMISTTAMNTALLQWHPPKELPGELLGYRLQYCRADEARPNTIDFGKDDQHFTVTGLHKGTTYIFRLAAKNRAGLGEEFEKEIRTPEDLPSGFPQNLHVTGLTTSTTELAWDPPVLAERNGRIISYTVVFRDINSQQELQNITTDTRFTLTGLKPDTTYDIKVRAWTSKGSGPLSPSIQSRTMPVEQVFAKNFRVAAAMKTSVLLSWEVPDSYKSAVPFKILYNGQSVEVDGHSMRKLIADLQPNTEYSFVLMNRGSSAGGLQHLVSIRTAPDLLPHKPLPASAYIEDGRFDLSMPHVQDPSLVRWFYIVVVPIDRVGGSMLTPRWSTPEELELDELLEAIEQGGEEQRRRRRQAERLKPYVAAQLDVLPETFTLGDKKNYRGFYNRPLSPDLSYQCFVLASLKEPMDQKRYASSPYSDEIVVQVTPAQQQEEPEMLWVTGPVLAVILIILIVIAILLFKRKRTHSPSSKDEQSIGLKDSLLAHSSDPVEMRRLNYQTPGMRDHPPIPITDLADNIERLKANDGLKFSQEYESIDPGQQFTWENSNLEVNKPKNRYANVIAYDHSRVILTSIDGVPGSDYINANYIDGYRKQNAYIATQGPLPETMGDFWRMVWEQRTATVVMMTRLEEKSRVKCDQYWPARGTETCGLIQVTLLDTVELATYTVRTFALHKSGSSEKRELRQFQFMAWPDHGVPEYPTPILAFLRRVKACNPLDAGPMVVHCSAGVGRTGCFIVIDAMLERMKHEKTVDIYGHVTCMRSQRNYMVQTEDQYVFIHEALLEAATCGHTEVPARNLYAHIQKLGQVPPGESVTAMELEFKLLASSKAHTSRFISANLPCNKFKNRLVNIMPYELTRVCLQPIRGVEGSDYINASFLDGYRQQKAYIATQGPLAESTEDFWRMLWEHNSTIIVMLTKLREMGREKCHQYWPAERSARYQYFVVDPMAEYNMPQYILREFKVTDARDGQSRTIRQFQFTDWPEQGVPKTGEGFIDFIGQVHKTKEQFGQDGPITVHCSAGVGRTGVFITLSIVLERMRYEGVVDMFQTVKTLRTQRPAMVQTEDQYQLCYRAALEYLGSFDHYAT

`O=C(O)C(=O)Nc1sc2c(c1C(=O)O)CCNC2` came in with a clearance in series [1] of 0.384 L/h/kg. In series [2], this compound gave a half-life of 2.8 h. In addition, the inhibition constant Ki in series [3] turned out to be 9.4 µM; in series [5], 0.29 µM; in series [7], 4.7 µM. Further, the bioavailability in series [4] was 56%. For the same compound, the Vd in [6] came out at 0.9 L/kg.
Consider `O=C(O)C(=O)Nc1sc2c(c1C(=O)O)CCN(Cc1ccc3ccccc3c1)C2`, for which the values for the inhibition constant Ki in [8] and in series [7] were 34 µM and 42 µM, respectively.
The compound `O=C(O)C(=O)Nc1sc2c(c1C(=O)O)CCN(CCc1ccccc1)C2` displayed a clearance in [1] of 0.384 L/h/kg. Also, the inhibition constant Ki in [9] was 2100 µM; in [10], 1400 µM; in series [5] it was 0.27 µM; in series [7], 3.2 µM and 7.2 µM; in series [12], 2100 µM. Further, the bioavailability in series [4] was determined as 13%. Also, the half-life in series [11] is 2.82 h. The Vd in series [6] turned out to be 0.9 L/kg.

Values taken from ChEMBL document CHEMBL1135823, “Discovery and SAR of a novel selective and orally bioavailable nonpeptide classical competitive inhibitor class of protein-tyrosine phosphatase 1B” (J Med Chem, 2002).
